According to ChEMBL document CHEMBL1153988 (J Med Chem, 2009):
Active and inactive are the calls of the source. No cut-off for these calls is given here.

Key:
Mus musculus [1] = experiment: Anticonvulsant activity in CF1 albino mouse assessed as protection against maximal electroshock-induced seizures at 30 mg/kg, ip after 4 hrs; format: functional, organism-based; set-up: dose 30 mg/kg
How it was run: (§1)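 Adult male CF no. 1 albino mice (18-25 g). Test compound suspended in 0.5% methylcellulose and given intraperitoneally at 0.01 mL/g body weight. Maximal electroshock challenge at the stated time. Read-out is the number of animals protected over the number tested; neurotoxicity is scored in parallel.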

Mus musculus [2] = experiment: Neurotoxicity in CF1 albino mouse at 30 mg/kg, ip after 0.5 hrs; format: toxicity, organism-based; set-up: dose 30 mg/kg, route intraperitoneal; details: in vivo
How it was run: (§2)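 Male CF no. 1 albino mice (18-25 g) received a single ip dose as a suspension in 0.5% methylcellulose. The read-out was the number of animals showing neurotoxicity (minimal motor impairment) over the number tested.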

Mus musculus [3] = experiment: Neurotoxicity in CF1 albino mouse at 300 mg/kg, ip after 0.5 hrs; format: toxicity, organism-based; set-up: dose 300 mg/kg, route intraperitoneal; details: in vivo; how it was run: as §2
Mus musculus [4] = experiment: Neurotoxicity in CF1 albino mouse at 30 mg/kg, ip after 4 hrs; format: toxicity, organism-based; set-up: dose 30 mg/kg, route intraperitoneal; details: in vivo; how it was run: as §2
Rattus norvegicus [5] = experiment: Anticonvulsant activity in albino Sprague-Dawley rat assessed as protection against maximal electroshock-induced seizures at 50 mg/kg, po after 15 mins; format: functional
How it was run: (§3)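 Adult male Sprague-Dawley albino rats (100-150 g) dosed orally with compound suspended in 0.5% methylcellulose (0.04 mL per 10 g). Maximal electroshock challenge at the stated time. Protection is scored in 25% steps as the fraction of animals protected, with neurotoxicity recorded in parallel.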

Rattus norvegicus [6] = experiment: Anticonvulsant activity in albino Sprague-Dawley rat assessed as protection against maximal electroshock-induced seizures at 50 mg/kg, po after 2 hrs; format: functional; how it was run: as §3
Rattus norvegicus [7] = experiment: Neurotoxicity in albino Sprague-Dawley rat at 50 mg/kg, po; format: toxicity, organism-based; set-up: dose 50 mg/kg, route oral; details: in vivo
How it was run: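 Neurotoxicity was scored in male Sprague-Dawley albino rats (100-150 g) dosed orally with a suspension in 0.5% methylcellulose. The read-out was the fraction of animals showing neurotoxicity (minimal motor impairment).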

Rattus norvegicus [8] = experiment: Anticonvulsant activity in albino Sprague-Dawley rat assessed as protection against scMet-induced seizures at 50 mg/kg, po after 15 mins; format: functional
How it was run: (§4)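 Male Sprague-Dawley albino rats (100-150 g) were given the compound orally as a suspension in 0.5% methylcellulose. Seizures were induced by subcutaneous pentylenetetrazol, dissolved in 0.9% saline as a 2.82% solution. The read-out was animals protected over animals tested.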

Rattus norvegicus [9] = experiment: Anticonvulsant activity in albino Sprague-Dawley rat assessed as protection against scMet-induced seizures at 50 mg/kg, po after 1 hr; format: functional; how it was run: as §4
Rattus norvegicus [10] = experiment: Anticonvulsant activity in albino Sprague-Dawley rat assessed as protection against scMet-induced seizures at 50 mg/kg, po after 2 hrs; format: functional; how it was run: as §4
Mus musculus [11] = experiment: Anticonvulsant activity in CF1 albino mouse assessed as protection against maximal electroshock-induced seizures at 60 mg/kg, ip; format: functional, organism-based; set-up: dose 60 mg/kg; how it was run: as §1
Mus musculus [12] = experiment: Anticonvulsant activity in CF1 albino mouse assessed as protection against scMet-induced seizures at 50 mg/kg, ip; format: functional, organism-based; set-up: dose 50 mg/kg
How it was run: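 Adult male CF no. 1 albino mice (18-25 g) dosed intraperitoneally with compound suspended in 0.5% methylcellulose (0.01 mL/g). Convulsant challenge given subcutaneously as a 0.85% pentylenetetrazol solution in 0.9% saline. Read-out is animals protected over animals tested, with neurotoxicity scored in parallel.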

Mus musculus [13] = experiment: Neurotoxicity in CF1 albino mouse assessed as minimal motor impairment at 60 mg/kg, ip; format: toxicity, organism-based; set-up: dose 60 mg/kg, route intraperitoneal; details: in vivo; how it was run: as §2
Mus musculus [14] = experiment: Anticonvulsant activity in CF1 albino mouse assessed as protection against 32 mA-current-induced seizure at 130 mg/kg, ip by 6Hz psychomotor seizure test; format: functional, organism-based; set-up: dose 130 mg/kg
How it was run: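 6 Hz psychomotor seizure test in male CF no. 1 mice, with compound given ip as a 0.5% methylcellulose suspension. Groups of 8 animals per dose. The 32 mA test used 25, 70 and 130 mg/kg; the 44 mA test used 25, 50, 75 and 100 mg/kg. ED50 and 95% confidence interval were obtained by probit analysis.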

Rattus norvegicus [15] = experiment: Anticonvulsant activity in albino Sprague-Dawley rat assessed as protection against maximal electroshock-induced seizures at 100 mg/kg, po; format: functional, organism-based; set-up: dose 100 mg/kg; how it was run: as §3
Rattus norvegicus [16] = experiment: Anticonvulsant activity in albino Sprague-Dawley rat assessed as protection against pilocarpine-induced status epilepticus dosed ip after 30 mins of pilocarpine induction; format: functional; details: 0.5 h
How it was run: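 Rat pilocarpine status epilepticus model. Compound is given 30 min after pilocarpine status induction, or after the first stage III seizure. Seizure severity is rated on the Racine scale and scored as protection or no protection. Doses of 50, 75 and 100 mg/kg were used, with 7, 6 and 7 rats respectively. ED50 was derived by probit analysis.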

Mus musculus [17] = experiment: Teratogenic effect in SWV mouse assessed as number of litters at 502 mg/kg, ip administered on morning of day 8 of gestation; format: toxicity, organism-based; set-up: dose 502 mg/kg, route intraperitoneal; details: in vivo
How it was run: (§5)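 Inbred SWV mouse strain highly susceptible to VPA-induced neural tube defects. Each dam received a single ip injection on gestation day 8.5, dosed within 1.8-4.2 mmol/kg, against a control of 25% aqueous Cremophor EL. Groups were compared with the control, and with the matched VPA sodium-salt dose, by Fisher's exact test (p < 0.05).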

Mus musculus [18] = experiment: Teratogenic effect in SWV mouse assessed as number of implants at 336 mg/kg, ip administered on morning of day 8 of gestation; format: toxicity, organism-based; set-up: dose 336 mg/kg, route intraperitoneal; details: in vivo; how it was run: as §5
Mus musculus [19] = experiment: Teratogenic effect in SWV mouse assessed as number of dead fetuses at 671 mg/kg, ip administered on morning of day 8 of gestation; format: toxicity, organism-based; set-up: dose 671 mg/kg, route intraperitoneal; details: in vivo; how it was run: as §5
Mus musculus [20] = experiment: Teratogenic effect in SWV mouse assessed as number of dead fetuses at 336 mg/kg, ip administered on morning of day 8 of gestation; format: toxicity, organism-based; set-up: dose 336 mg/kg, route intraperitoneal; details: in vivo; how it was run: as §5

CC1(C)C(C)(C)C1(F)C(N)=O
Activity (Mus musculus [1]): Non-toxic | Activity (Mus musculus [2]): Non-toxic | Activity (Mus musculus [3]): Toxic | Activity (Mus musculus [4]): Non-toxic | Activity (Rattus norvegicus [5]): inactive | Activity (Rattus norvegicus [6]): inactive | Activity (Rattus norvegicus [7]): Not Active | Activity (Rattus norvegicus [8]): 100% | Activity (Rattus norvegicus [9]): 75% | Activity (Rattus norvegicus [10]): 75% | Activity (Mus musculus [11]): inactive | Activity (Mus musculus [12]): Active | Activity (Mus musculus [13]): Non-toxic | Activity (Mus musculus [14]): Active | Activity (Rattus norvegicus [15]): inactive | ED50 (Rattus norvegicus [16]): 80 mg/kg | Activity (Mus musculus [17]): 10 | Activity (Mus musculus [18]): 112 | Activity (Mus musculus [19]): 0 | Activity (Mus musculus [20]): 0
